Reference: ChEMBL document CHEMBL4513216, “Probing the Open Global Health Chemical Diversity Library for Multistage-Active Starting Points for Next-Generation Antimalarials” (ACS Infect Dis, 2020)

Test: Toxicity liver stage against HepG2, at 10uM
Format: cell-based
Parameters: test concentration 10 uM, cell line HepG2-A16-CD81EGFP
Details: human, HepG2-A16-CD81EGFP cells; read-out: INHIBITION
Summary of the method: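 Uninfected HepG2-A16-CD81EGFP cells, 3 × 10^3 per well, 1536-well, plated on prespotted compound at 10 μM final, parasite-free screening media added to match infected plates; puromycin 10 μM positive, DMSO 0.5% negative; run in parallel with 48 h PbLuc assay at 37 °C, 5% CO2; viability by CellTiter-Glo luminescence, normalized to controls.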

Structure (SMILES) | cytotoxicity at 10 µM
Cc1ccc(N2CCCC(NCc3ccc4c(c3)OCCO4)C2)nn1 (centres undefined) | -20.1%
CN1C(=O)C2(CCN(C(=O)C3CCOCC3)CC2)c2ccccc21 | 2.5%
COc1cc2c(nn1)CCN(Cc1noc(-c3ccccc3)n1)C2 | -1.49%
CC(Oc1ccc(C(=O)NCCNS(C)(=O)=O)cn1)c1ccccc1 (centres undefined) | 7.44%
CN(CCc1ccccn1)Cc1nccn1Cc1ccccc1 | 10.1%
CN(CCc1ccccc1)Cc1c(C2CC2)[nH]c2ncccc12 | 0.145%
CCn1cc(-c2nn3c(C(F)(F)F)nnc3s2)cn1 | -12.3%
COCCNC(=O)c1cc(F)ccc1NS(C)(=O)=O | -1.23%
Cn1c2c(ccc1=O)CC(NC(=O)Cc1ccsc1)CC2 (centres undefined) | 4.08%
CC(CN(C)Cc1cccc(-n2cccn2)c1)C(F)(F)F (centres undefined) | 1.55%
CC(C)CC(=O)N1Cc2ccccc2CC1C(=O)Nc1nccs1 (centres undefined) | -135%
COc1ccccc1OCC(=O)N1CCN(Cc2noc(C)n2)CC1 | 3.82%
CCN(C(C)=O)c1nc(CN2CCCCC2Cn2cncn2)cs1 (centres undefined) | -5.4%
CC(=O)c1cc2ncc(C(=O)NC3CC3)cc2[nH]1 | -0.0253%
CN1CC[C@]2(CN(Cc3nccs3)C[C@H]2c2ccccc2)C1=O | 10.8%
O=C(c1ccncc1)N1CCC2(CC1)CC(Oc1cccnc1)CO2 (centres undefined) | -3.66%
CCC(CNC(=O)C1CCC1)(OC)c1ccccc1 (centres undefined) | 1.95%
Cc1ccc(CN(C)C(=O)C(C)n2cncn2)o1 (centres undefined) | -3.33%
Cc1noc(C)c1CN1C[C@@H]2COC[C@]2(COc2ccc(C#N)cn2)C1 | 9.49%
CNC(=O)Cn1nnc(-c2cc3ccccc3o2)n1 | 5.65%
Cc1cc(C)n(CCC(=O)N2CCC(Nc3cccnn3)CC2)n1 | -6.36%
OC1(CN2CCOC(Cn3cncn3)C2)CCCCC1 (centres undefined) | 9.87%

Structure (SMILES) | cytotoxicity at 10 µM
C=C(C)CN(CC)Cc1nc(C2CC2)no1 | -7.51%
CC(C)(C)CN1CC(O)CN(C(=O)c2cccc(C(F)(F)F)c2)CC1=O (centres undefined) | 5.99%
CCOc1ccc(S(=O)(=O)Nc2cnc(OC)nc2OC)cc1 | 44.7%
CC(C)(C)OC(=O)NCCc1csc(N2CCCC2)n1 | 24.9%
CCOC(=O)C(C)NC(=O)N1CCN(c2nc3ccccc3n2C)CC1 (centres undefined) | 3.39%
CC(Cn1cccn1)NC(=O)Nc1ccc(N2CCCC2)nc1 (centres undefined) | -0.708%
O=C1CSC(c2ccncc2)c2c(n(C3CCOCC3)[nH]c2=O)N1 (centres undefined) | -19.4%
Cc1ccc(C(N)c2cccs2)cc1 (centres undefined) | -0.367%
CCc1cc(O)nc(C2CCCN2C(=O)c2cc(CC)on2)n1 (centres undefined) | -12.6%
O=C(c1ccc(S(=O)(=O)NC2CCC2)cc1)N1CC[C@H]2CNC[C@H]21 | -13.5%
Cc1cc(C)n(CC2CN(CC(=O)NCc3cccs3)CCO2)n1 (centres undefined) | -9.89%
Cc1nc(CN2CCC(Oc3ccc(F)cc3C)(C(=O)O)CC2)co1 | 2.28%
CN1CCN(c2ccc(NCc3ccc(OC(F)(F)F)cc3)cn2)CC1 | 14.9%
Cc1nc(N(C)C)nc(C)c1NC(=O)c1ccccc1F | 41.7%
O=C(COc1ccccc1)NCC1CC1 | 7.76%
Cc1cc(CN(C)C(=O)c2ccc(C(F)(F)F)nc2)no1 | 2.05%
N#Cc1cccc(CN2CCn3cc(Cn4cccn4)nc3C2)c1 | -0.501%
O=C(c1cc(-c2cccnc2)[nH]n1)N1CCCC(Cc2ccccn2)C1 (centres undefined) | 7.5%
Cc1noc(C)c1C1CCCN1C(=O)c1cn2ccsc2n1 (centres undefined) | 12.3%
Cc1cccnc1[C@]1(O)CC[C@H]2CN(Cc3cccc(Cl)c3Cl)C[C@H]21 | -5.86%
CCN(CC)C(=O)CS(=O)(=O)c1cc(OC)c(OC)cc1C | -2.58%
CN(C)C(=O)c1ccc2c(c1)N(C)C(CC(=O)NC(CO)CO)CO2 (centres undefined) | -4.36%

Structure (SMILES) | cytotoxicity at 10 µM
CC1CCN(c2ccc(NC(=O)CCn3cccn3)cc2)CC1 | -10.6%
O=C(CCCn1cccn1)N1CCCC(n2cncn2)C1 (centres undefined) | 6.61%
CN(Cc1ccco1)C(=O)c1ccc(=O)n(C)c1 | -47.5%
OC1CCCOC12CCN(c1ncccn1)CC2 (centres undefined) | 3.73%
CC(C)CN1CCCn2nc(CNC(=O)CN3CCOC3=O)cc2C1 | 0.541%
O=C(c1cccc(F)c1)N1CCC2(CC1)CN(c1ccccn1)CCO2 | -74.1%
Cc1nn(C)c(N2CCCN(C)CC2)c1CNC(=O)CC(C)(C)C | 8%
CN(C)CCO[C@H]1CN(C(=O)c2ccc[nH]2)[C@@H]2COC[C@H]12 | 5.06%
C[C@@H]1CN(C(=O)CCCn2nnc(-c3ccc(F)cc3)n2)C[C@]1(C)O | 14.2%
C[C@@H]1CN(c2nc3c(cc2C(N)=O)CCC3)C[C@@]1(O)C1CCC1 | -3.98%
O=C(NC[C@H]1OC[C@@H](NCc2ccccn2)[C@@H]1O)c1ccncc1 | -9.77%
CS(=O)(=O)N1CC[C@H]2O[C@H](C(=O)NCCc3ccccn3)CC[C@H]21 | 8.5%
Cn1cc(CNc2cnn(CCO)c2)c(-c2ccncc2)n1 | 1.56%
COCc1n[nH]c2c1CN(Cc1ccccn1)C2 | -102%
CCN(Cc1nonc1C)C(=O)Cn1nc(C(F)(F)F)cc1C | 0.7%
CC(c1ccc(Cl)cc1)N1CCN(CCS(C)(=O)=O)CC1 (centres undefined) | -20.3%
Cc1[nH]ccc1C(=O)N1CCC(c2nnc(Cn3ccnc3)n2C)CC1 | -9.61%
CCNCc1ccc(OCc2ccc3c(c2)OCCO3)cc1 | 2.44%
CCOC(=O)NCCNC(=O)c1cc(Br)cn1C(C)C | 9.08%
Cc1noc([C@H]2C[C@H]3OCC[C@H]3N(Cc3ccc(F)cc3)C2)n1 | -76.4%
CCN1CCN(S(=O)(=O)c2c[nH]c(C(C)C)n2)c2ccccc21 | 4.65%
CN(C)c1ccc(C(=O)N2CCN(C(=O)N3CCCCC3)CC2)nn1 | -9.14%

Structure (SMILES) | cytotoxicity at 10 µM
COc1cccc(N2CCN(C(C(=O)O)c3ccc(OC)nc3)CC2)c1 (centres undefined) | 14.5%
Cn1ccc(C(=O)N2CCC(Cc3cccc4ncccc34)CC2)n1 | -3.17%
COCC(=O)N1CC[C@H]2C[C@H](c3nnc(C4CC4)o3)O[C@@H]2C1 | 4.85%
CC(C)Cc1cc(C(=O)NCCc2nnc(N)s2)n(C)n1 | 0.649%
Cc1oncc1C(=O)NCc1cc(=O)n2c(n1)CN(C)CCC2 | 5.02%
O=C(c1cccnc1)N1CCc2onc(CN3CCCC3)c2C1 | 4.86%
O=C(N[C@@H]1CCN(Cc2cccc3nonc23)C[C@H]1O)c1cccnc1 | -2.3%
CS(=O)(=O)N1CC[C@@H]2[C@@H]1CCN2Cc1ccc2c(c1)OCO2 | -5.96%
CN(C)S(=O)(=O)N1C[C@H]2CC[C@@H](C1)N(Cc1ccc3nsnc3c1)C2 | -7.7%
CN(C)CCN1CCO[C@H]2CCN(C(=O)c3cccs3)CC[C@@H]21 | -8.32%
Cn1cc(N2CC3(CCN(Cc4ccccc4)CC3)OCC2=O)cn1 | 5.25%
Cc1nccn1C1CCCN(C(=O)c2ccc(N(C)C)nn2)C1 (centres undefined) | -17.7%
O=C(CN1CCS(=O)(=O)CC1)NC1CCCCc2ccccc21 (centres undefined) | 7.28%
CN1CCO[C@@H]2CN(C(=O)Cc3cccs3)CC[C@@H]2C1 | -103%
Cc1cc(C2CCCN2C(=O)COc2ccc(CC#N)cc2)on1 (centres undefined) | -49.6%
CC(C)=CCN1CCN(Cc2cc(C)n[nH]2)CC1CCO (centres undefined) | 1.96%
O=S(=O)(CC1CCCN1S(=O)(=O)C1CC1)c1ccccc1 (centres undefined) | -5.75%
N#CCCn1nc(C(F)(F)F)c2c1CCCC2 | -11.9%
CC(C(=O)NCc1ccc(N2CCCCC2)nc1)S(C)(=O)=O (centres undefined) | -8.81%
Cc1noc(NC(=O)c2ccc(C#N)cc2)n1 | -5.32%
COc1ccc(C[C@@H]2CC[C@H](CN(C)C3CCN(C)CC3)O2)cc1 | -7.25%
COc1ncc(CN2C[C@@H]3C[C@@H](O)CN3C[C@@H]2Cc2ccccc2)cn1 | -6.86%

Structure (SMILES) | cytotoxicity at 10 µM
CC(C)CN1CCC(c2nc3c([nH]2)CC(C)(C)CNC3=O)C1 (centres undefined) | -10.6%
Cc1nc(CNCC2CN(C3CC3)CCO2)cs1 (centres undefined) | -10.1%
O=C(COC1CCCC1)N1CCCN(c2ncccn2)CC1 | 15.9%
CC(=O)N1CCCC(C(=O)N2CCN(Cc3cc(C)on3)CC2)C1 (centres undefined) | -52.2%
COc1cc(CNCCNC(=O)c2ccc(O)cc2)ccc1SC | 9.72%
CC(C)=CCN1C[C@@H]2CN(C(=O)c3cnccc3C)C[C@]2(C(=O)O)C1 | 2.85%
Cc1cc(C)n(C2CN(CC(O)c3cc(F)ccc3F)C2)n1 (centres undefined) | -15.1%
CCN1CCN(C(=O)C2CC(=O)N(c3cnn(C(C)C)c3)C2)CC1 (centres undefined) | 5.61%
C=C(C)CN1CCC(NC(=O)Nc2cc(C(N)=O)ccc2OC)CC1 | 10.8%
Cn1ccnc1C(O)(CCNCc1ccco1)C(F)(F)F (centres undefined) | 1.66%
Cn1ncc(C(=O)OCC2CCN(c3ccccc3)C2)c1C(F)F (centres undefined) | -5.44%
Cc1ccc(C(=O)N2C[C@@H](OCc3cccnc3)[C@H]3OCCC[C@H]32)o1 | 4.74%
CNc1nc(CNC(=O)Nc2ccccc2SC)cs1 | -7.95%
NC(=O)C1CCCN(Cc2ccc(C(=O)Nc3cnns3)cc2)C1 (centres undefined) | 13.7%
CN(C)S(=O)(=O)N1CCCCC1CCc1ccc(O)cc1 (centres undefined) | 4.32%
Cc1ccc(-c2ncc(C(=O)NS(C)(=O)=O)s2)c(C)c1 | -8.91%
CCc1ncc2c(n1)CN(CC(=O)Nc1cc(C)on1)CC2 | 0.049%
Cc1cc(NS(=O)(=O)c2ccccc2F)ccc1-n1cccc1C(=O)O | -5.67%
CN(Cc1ccsc1)C(=O)c1ccc(F)c(NS(C)(=O)=O)c1 | -5.7%
COCCC(=O)N1CCC(Nc2ncc(Br)cn2)CC1 | -2.46%
CC(C)c1nc(CC(=O)N2CCCC(n3cncn3)C2)cs1 (centres undefined) | -8.24%
